Reference: ChEMBL document CHEMBL1156663, “11-Hydroxymonocerin from the plant endophytic fungus Exserohilum rostratum” (J Nat Prod, 2008)

Experiments:
Plasmodium falciparum = experiment: Antimalarial activity against multidrug-resistant Plasmodium falciparum K1; assay type: functional, organism-based
Method in brief: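 In vitro microculture radioisotope assay against P. falciparum K1 (multidrug-resistant), parasites maintained in continuous culture; IC50 determined, dihydroartemisinin run as positive control.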

BT-474 = experiment: Cytotoxicity against human BT474 cells at 20 ug/mL by MTT assay; assay type: functional, cell-based
CHAGO = experiment: Cytotoxicity against human CHAGO cells at 20 ug/mL by MTT assay; assay type: functional, cell-based
HepG2 = experiment: Cytotoxicity against human HepG2 cells at 20 ug/mL by MTT assay; assay type: functional, cell-based
KATO3 = experiment: Cytotoxicity against human KATO3 cells at 20 ug/mL by MTT assay; assay type: functional, cell-based
SW-620 = experiment: Cytotoxicity against human SW620 cells at 20 ug/mL by MTT assay; assay type: functional, cell-based

Structure (SMILES) | IC50 (Plasmodium falciparum) | Activity (BT-474) | Activity (CHAGO) | Activity (HepG2) | Activity (KATO3) | Activity (SW-620)
CC[C@@H](OC(C)=O)[C@@H]1C[C@@H]2OC(=O)c3c(cc(OC)c(OC)c3OC(C)=O)[C@@H]2O1 | 9.1 µM | Not toxic | Not toxic | Not toxic | Not toxic | Not toxic
CCC[C@@H]1C[C@@H]2OC(=O)c3c(cc(OC)c(OC)c3OC(C)=O)[C@@H]2O1 | 0.82 µM | Not toxic | Not toxic | Not toxic | Not toxic | Not toxic
CCC[C@H]1C[C@H]2OC(=O)c3c(cc(OC)c(OC)c3O)[C@H]2O1 [MONOCERIN] | 0.68 µM | Not toxic | Not toxic | Not toxic | Not toxic | Not toxic
CC[C@@H](O)[C@@H]1C[C@@H]2OC(=O)c3c(cc(OC)c(OC)c3O)[C@@H]2O1 | 7.7 µM | Not toxic | Not toxic | Not toxic | Not toxic | Not toxic
